ChEMBL document CHEMBL4373727, “Thienopyrimidinone Derivatives That Inhibit Bacterial tRNA (Guanine37-N1)-Methyltransferase (TrmD) by Restructuring the Active Site with a Tyrosine-Flipping Mechanism” (J Med Chem, 2019)
Calls of active or inactive are those of the source. The rule behind the calls is not given here.

Assays:
Streptococcus pneumoniae = test: Antibacterial activity against Streptococcus pneumoniae ATCC 49619 at 100 uM incubated for 24 hrs; type: functional, organism-based
Procedure, shortened: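 Single 100 μM screen in MH medium with 3% defibrinated sheep blood at 37 °C under 5% CO2, ~5×10^5 cells/mL, 24 h.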

[1] = biological target: T1, tRNA (guanine-N(1)-)-methyltransferase (Mycobacterium tuberculosis (strain ATCC 25618 / H37Rv)) (UniProt P9WFY7); test: Binding affinity to full length Mycobacterium tuberculosis tRNA (guanine(37)-N1)-methyltransferase expressed in Escherichia coli BL21 (DE3) assessed as dissociation rate constant by surface plasmon resonance assay
T1 sequence (whole entry): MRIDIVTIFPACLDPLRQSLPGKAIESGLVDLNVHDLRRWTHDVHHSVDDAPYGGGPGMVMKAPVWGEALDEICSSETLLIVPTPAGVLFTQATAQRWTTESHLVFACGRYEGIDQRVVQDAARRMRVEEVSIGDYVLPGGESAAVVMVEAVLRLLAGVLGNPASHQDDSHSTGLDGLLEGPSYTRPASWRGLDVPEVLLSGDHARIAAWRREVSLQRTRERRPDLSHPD
Procedure, shortened: (§1)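 SPR at 25 °C. His-tagged TrmD (50 μg/mL) captured on an anti-His antibody surface (about 2200 RU), with a blank reference cell. Buffer: 50 mM Tris-HCl pH 8, 150 mM NaCl, 1 mM MgCl2, 1 mM DTT, 0.05% Tween-20. Analyte in 2-fold dilutions, injected lowest to highest at 30 μL/min, 30 s contact, 240 s dissociation. KD from steady-state affinity fit.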

[2] = biological target: T2, tRNA (guanine-N(1)-)-methyltransferase (Staphylococcus aureus (strain NCTC 8325 / PS 47), UniProt Q2FZ43); test: Binding affinity to full length Staphylococcus aureus tRNA (guanine(37)-N1)-methyltransferase expressed in Escherichia coli BL21 (DE3) by surface plasmon resonance assay; procedure, shortened: as §1
T2 sequence (Q2FZ43 whole entry): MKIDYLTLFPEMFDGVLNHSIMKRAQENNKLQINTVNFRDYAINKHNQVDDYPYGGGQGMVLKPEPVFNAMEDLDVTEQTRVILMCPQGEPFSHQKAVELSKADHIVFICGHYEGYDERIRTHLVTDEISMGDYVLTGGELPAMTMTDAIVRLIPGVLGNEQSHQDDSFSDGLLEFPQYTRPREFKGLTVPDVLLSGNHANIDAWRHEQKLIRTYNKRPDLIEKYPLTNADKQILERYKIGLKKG

[3] = biological target: T3, tRNA (guanine-N(1)-)-methyltransferase (Staphylococcus aureus (strain NCTC 8325 / PS 47)) (UniProt Q2FZ43); test: Binding affinity to full length Staphylococcus aureus tRNA (guanine(37)-N1)-methyltransferase expressed in Escherichia coli BL21 (DE3) assessed as association rate constant by surface plasmon resonance assay; procedure, shortened: as §1
T3 sequence (whole entry): T2 sequence (Q2FZ43 whole entry)

[4] = test system: Mycolicibacterium smegmatis; test: Antibacterial activity against Mycolicibacterium smegmatis MC2 155 at 100 uM incubated for 24 hrs; type: functional, organism-based
Procedure, shortened: (§2)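 Single-concentration growth screen: 100 μM test compound with log-phase bacteria at about 5×10^5 cells/mL. Incubation 24 h at 37 °C. Growth read by OD600 and given as percent of untreated control. MRSA was grown in cation-adjusted Mueller–Hinton broth. M. smegmatis was grown in complete Middlebrook 7H9. Ampicillin and kanamycin served as positive controls.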

[5] = biological target: T4, tRNA (guanine-N(1)-)-methyltransferase (Pseudomonas aeruginosa (strain ATCC 15692 / DSM 22644 / CIP 104116 / JCM14847 / LMG 12228 / 1C / PRS 101 / PAO1), UniProt Q9HXQ1); test: (§3) Inhibition of Pseudomonas aeruginosa tRNA (guanine(37)-N1)-methyltransferase (Leu5 to Asp25 residues) expressed in Escherichia coli BL21 Rosetta (DE3) assessed as reduction in S-adenosyl-L-homocysteine production preincubated for 15 mins followed by 4.5 uM of tRNALeu(CAG) substrate and SAM addition and measured after 45 mins by MTase-Glo assay
T4 sequence (Q9HXQ1 whole entry): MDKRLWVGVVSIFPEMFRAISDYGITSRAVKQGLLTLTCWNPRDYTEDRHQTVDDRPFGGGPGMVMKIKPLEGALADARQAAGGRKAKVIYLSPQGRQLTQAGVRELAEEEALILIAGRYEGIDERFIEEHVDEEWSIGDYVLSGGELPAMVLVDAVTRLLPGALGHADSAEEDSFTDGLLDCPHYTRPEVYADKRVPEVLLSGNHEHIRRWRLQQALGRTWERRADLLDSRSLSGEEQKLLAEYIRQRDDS
Procedure, shortened: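 tRNA competition: same MTase-Glo assay with 8 nM PaTrmD and 2 μM SAM, 15 min preincubation and 45 min reaction at 37 °C. tRNALeu(CAG) at 1.5, 4.5 or 15 μM. IC50 from dose–response curves, duplicate data points.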

[6] = biological target: T1, tRNA (guanine-N(1)-)-methyltransferase (Mycobacterium tuberculosis (strain ATCC 25618 / H37Rv)); test: Binding affinity to full length Mycobacterium tuberculosis tRNA (guanine(37)-N1)-methyltransferase expressed in Escherichia coli BL21 (DE3) assessed as association rate constant by surface plasmon resonance assay; procedure, shortened: as §1
[7] = biological target: T5, tRNA (guanine-N(1)-)-methyltransferase (Pseudomonas aeruginosa (strain ATCC 15692 / DSM 22644 / CIP 104116 / JCM14847 / LMG 12228 / 1C / PRS 101 / PAO1)) (UniProt Q9HXQ1); test: Binding affinity to Pseudomonas aeruginosa tRNA (guanine(37)-N1)-methyltransferase (Leu5 to Asp25 residues) expressed in Escherichia coli BL21 (DE3) Rosetta T1R cells assessed as dissociation rate constant by surface plasmon resonance assay; procedure, shortened: as §1
T5 sequence (whole entry): T4 sequence (Q9HXQ1 whole entry)

[8] = biological target: T4, tRNA (guanine-N(1)-)-methyltransferase; test: as §3, with “BL21 (DE3)” for “BL21”, “T1R cells” for “(DE3)”, “1.5” for “4.5”
Procedure, shortened: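 MTase-Glo luminescence assay. 8 nM TrmD preincubated 15 min at ambient temperature with serially diluted inhibitor (0–500 μM) in 50 mM Tris-HCl pH 8.0, 80 mM NaCl, 1 mM MgCl2, 0.5 mM DTT, 0.01% Triton X-100. Reaction with 2 μM SAM and tRNALeu(CAG), 45 min at 37 °C. Detection 30 min in the dark, SAH read against a standard curve. IC50 by nonlinear regression. Two independent experiments in duplicate.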

[9] = test system: Mycobacterium tuberculosis; test: Antibacterial activity against Mycobacterium tuberculosis ATCC 27294 at 100 uM incubated for 7 days; type: functional, organism-based
[10] = biological target: T5, tRNA (guanine-N(1)-)-methyltransferase (Pseudomonas aeruginosa (strain ATCC 15692 / DSM 22644 / CIP 104116 / JCM14847 / LMG 12228 / 1C / PRS 101 / PAO1)); test: Binding affinity to Pseudomonas aeruginosa tRNA (guanine(37)-N1)-methyltransferase (Leu5 to Asp25 residues) expressed in Escherichia coli BL21 (DE3) Rosetta T1R cells assessed as association rate constant by surface plasmon resonance assay; procedure, shortened: as §1
Staphylococcus aureus = test: Antibacterial activity against methicillin-resistant Staphylococcus aureus ATCC 43300 at 100 uM incubated for 24 hrs; type: functional, organism-based; procedure, shortened: as §2
[11] = biological target: T3, tRNA (guanine-N(1)-)-methyltransferase (Staphylococcus aureus (strain NCTC 8325 / PS 47)); test: Binding affinity to full length Staphylococcus aureus tRNA (guanine(37)-N1)-methyltransferase expressed in Escherichia coli BL21 (DE3) assessed as dissociation rate constant by surface plasmon resonance assay; procedure, shortened: as §1
[12] = biological target: T4, tRNA (guanine-N(1)-)-methyltransferase; test: Binding affinity to Pseudomonas aeruginosa tRNA (guanine(37)-N1)-methyltransferase (Leu5 to Asp25 residues) expressed in Escherichia coli BL21 (DE3) Rosetta T1R cells by surface plasmon resonance assay; procedure, shortened: as §1

| SMILES | Activity (Streptococcus pneumoniae) | Kdiss [1] [s⁻¹] | Kd [2] [nM] | Ka [3] [M⁻¹ s⁻¹] | Activity [4] | IC50 [5] [nM] | Ka [6] [M⁻¹ s⁻¹] | Kdiss [7] [s⁻¹] | IC50 [8] [nM] | Activity [9] | Ka [10] [M⁻¹ s⁻¹] | Activity (Staphylococcus aureus) | Kdiss [11] [s⁻¹] | Kd [12] [nM] |
| --- | --- | --- | --- | --- | --- | --- | --- | --- | --- | --- | --- | --- | --- | --- |
| NC1CCN(Cc2ccc(CNC(=O)c3csc4nc[nH]c(=O)c34)cc2)CC1 | inactive | 0.209 | 27500 | 59900 | inactive | 330 | 20100 | 0.0117 | 180 | inactive | 128000 | inactive | 1.65 | 91 |
| CCCCCCCCNCc1ccc(CNC(=O)c2csc3nc[nH]c(=O)c23)cc1 | Active | 0.12 | 3100 | 2.94e+06 | Active | 60 | 645000 | 0.0218 | 24 | Active | 1.35e+07 | Active | 9.15 | 1.6 |
